According to ChEMBL document CHEMBL1133105, “Antimalarial, antitrypanosomal, and antileishmanial activities and cytotoxicity of bis(9-amino-6-chloro-2-methoxyacridines): influence of the linker” (J Med Chem, 2000):

How the values were obtained:
[1] = system: Leishmania infantum; assay: Percentage of activity against Leishmania infantum 6.25 uM; type: functional
Outline: (§1)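 Starch-stimulated mouse peritoneal macrophages, 30 000/well, infected after 24 h with spleen-derived L. infantum amastigotes (10:1) together with 2-fold drug dilutions (12.5–1.56 µM). Incubated 7 days at 37 °C, 5% CO2. Wright-stained slides scored microscopically as % reduction of total parasite load or of infected macrophages. Uninfected treated cultures judged microscopically for macrophage toxicity.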

[2] = system: Leishmania infantum; assay: Percentage of activity against Leishmania infantum at 1.56 uM; type: functional; outline: as §1
[3] = system: Leishmania infantum; assay: Percentage of activity against Leishmania infantum at 12.5 uM Concentration; Toxic upon mouse primary peritoneal macrophages; type: functional, organism-based; outline: as §1
[4] = system: Leishmania infantum; assay: Percentage of activity against Leishmania infantum at 3.13 uM; type: functional; outline: as §1
[5] = system: MRC5; assay: Cytotoxicity on MRC-5 cells at 12.5 uM; type: functional; settings: Homo sapiens
Outline: (§2)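 MRC-5 human diploid embryonic lung cells seeded at 5 000/well, washed after 24 h, then given 2-fold drug dilutions (25, 12.5, 6.25, 3.13 µM) in RPMI + 5% FCS, final DMSO below 0.5%. Incubated 7 days at 37 °C, 5% CO2. MTT colorimetric read-out, scored as % reduction of absorbance at 540 nm versus untreated controls.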

[6] = system: MRC5; assay: Cytotoxicity on MRC-5 cells at 25 uM; type: functional; settings: Homo sapiens; outline: as §2
[7] = system: MRC5; assay: Cytotoxicity on MRC-5 cells at 3.13 uM; type: functional; settings: Homo sapiens; outline: as §2
[8] = system: MRC5; assay: Cytotoxicity on MRC-5 cells at 6.25 uM; type: functional; settings: Homo sapiens; outline: as §2
[9] = system: Plasmodium falciparum; assay: In vitro sensitivity for Plasmodium falciparum FcB1R; type: functional, organism-based
Outline: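 Asynchronous P. falciparum cultures in human erythrocytes (0.5% parasitemia, 1% haematocrit) exposed to serially diluted drug for 24 h at 37 °C. [3H]hypoxanthine (0.5 µCi/well) then added for a further 24 h. Uptake compared with drug-free controls on the same plate. IC50 taken from the concentration–response curve, averaged over independent experiments. DMSO ≤0.1%.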

[10] = system: Trypanosoma cruzi; assay: Percentage of activity against Trypanosoma cruzi at 1.56 uM; type: functional
Outline: (§3)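 Mouse peritoneal macrophages, 30 000/well, infected after 24 h with about 100 000 T. cruzi trypomastigotes per well plus 2-fold drug dilutions (12.5–1.56 µM). Incubated 4 days at 37 °C, 5% CO2. Methanol-fixed, Giemsa-stained and scored microscopically as % reduction of total parasite load (free trypomastigotes plus intracellular amastigotes) versus untreated controls.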

[11] = system: Trypanosoma cruzi; assay: Percentage of activity against Trypanosoma cruzi at 12.5 uM; type: functional; outline: as §3
[12] = system: Trypanosoma cruzi; assay: Percentage of activity against Trypanosoma cruzi at 3.13 uM; type: functional; outline: as §3
[13] = system: Trypanosoma cruzi; assay: Percentage of activity against Trypanosoma cruzi at 6.25 uM Concentration; type: functional; outline: as §3
[14] = system: Trypanosoma brucei; assay: Percentage of activity against Trypanosoma brucei at 6.25 uM; type: functional
Outline: (§4)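 Bloodstream-form T. brucei in HMI-9 medium, 10 000 parasites/well, exposed to 12.5, 6.25, 3.13 and 1.56 µM drug for 4 days. Read-out is % inhibition of parasite multiplication. Macrophage toxicity judged on mouse primary peritoneal macrophages.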

[15] = system: Trypanosoma brucei; assay: Percentage of activity against Trypanosoma brucei at 12.5 uM; type: functional; outline: as §4
[16] = system: Trypanosoma brucei; assay: Percentage of activity against Trypanosoma brucei at 1.56 uM; type: functional; outline: as §4
[17] = system: Trypanosoma brucei; assay: Percentage of activity against Trypanosoma brucei at 3.13 uM; type: functional; outline: as §4
[18] = system: Trypanosoma cruzi; assay: Percentage of activity against Trypanosoma cruzi at 12.5 uM; Toxic upon mouse primary peritoneal macrophages; type: functional, organism-based; outline: as §3

| SMILES | IC50 [9] | Antileishmanial activity (% reduction of parasite load) [1] | Antileishmanial activity (% reduction of parasite load) [2] | Cytotoxicity [3] | Percent antileishmanial activity (reduction of parasite load) [4] | cytotoxicity at 12.5 µM [5] | cytotoxicity at 25 µM [6] | cytotoxicity at 3.13 µM [7] | cytotoxicity at 6.25 µM [8] | Parasite load reduction [10] | T. cruzi parasite load reduction [11] | Reduction of T. cruzi parasite load [12] | Reduction of T. cruzi parasite load [13] | Inhibition of parasite multiplication [14] | Inhibition of parasite multiplication [15] | Percent inhibition of parasite multiplication [16] | Parasite growth inhibition [17] | Cytotoxicity [18] |
| --- | --- | --- | --- | --- | --- | --- | --- | --- | --- | --- | --- | --- | --- | --- | --- | --- | --- | --- |
| COc1ccc2nc3cc(Cl)ccc3c(NCCCN(CCCNc3c4ccc(Cl)cc4nc4ccc(OC)cc34)C(=O)C(CCCCNC(=O)OCC3c4ccccc4-c4ccccc43)NC(=O)OC(C)(C)C)c2c1 (stereo not given) | 0.273 µM | 40% | 0% | Toxic | 0% | 90% | 100% | 20% | 80% | 0% | – | 20% | 80% | 100% | 100% | 100% | 100% | Toxic |
| COc1ccc2nc3cc(Cl)ccc3c(NCCCCCCCCCCCCNc3c4ccc(Cl)cc4nc4ccc(OC)cc34)c2c1 | 0.176 µM | 80% | 0% | Toxic | 40% | 20% | 100% | 0% | 0% | 0% | 90% | 0% | 40% | 100% | 100% | 70% | 100% | – |
| COc1ccc2nc3cc(Cl)ccc3c(NCCCN(CCCNc3c4ccc(Cl)cc4nc4ccc(OC)cc34)C(=O)C(COCc3ccccc3)NC(=O)OC(C)(C)C)c2c1 (stereo not given) | 0.138 µM | 90% | 40% | Toxic | 70% | 100% | 100% | 100% | 100% | 0% | – | 40% | 80% | 100% | 100% | 100% | 100% | Toxic |
| COc1ccc2nc3cc(Cl)ccc3c(NCCCN(CCCNc3c4ccc(Cl)cc4nc4ccc(OC)cc34)C(=O)CCN3CCNCC3)c2c1 | > 0.5 µM | 0% | 0% | Toxic | 0% | 0% | 15% | 0% | 0% | 0% | 90% | 0% | 0% | 100% | – | 95% | 99% | – |

These reach a lower IC50 [9]. Values come first.

| IC50 [9] | SMILES | Antileishmanial activity (% reduction of parasite load) [1] | Antileishmanial activity (% reduction of parasite load) [2] | Cytotoxicity [3] | Percent antileishmanial activity (reduction of parasite load) [4] | cytotoxicity at 12.5 µM [5] | cytotoxicity at 25 µM [6] | cytotoxicity at 3.13 µM [7] | cytotoxicity at 6.25 µM [8] | Parasite load reduction [10] | T. cruzi parasite load reduction [11] | Reduction of T. cruzi parasite load [12] | Reduction of T. cruzi parasite load [13] | Inhibition of parasite multiplication [14] | Inhibition of parasite multiplication [15] | Percent inhibition of parasite multiplication [16] | Parasite growth inhibition [17] | Cytotoxicity [18] |
| --- | --- | --- | --- | --- | --- | --- | --- | --- | --- | --- | --- | --- | --- | --- | --- | --- | --- | --- |
| 0.071 µM | COc1ccc2nc3cc(Cl)ccc3c(NCCCN(CCCNc3c4ccc(Cl)cc4nc4ccc(OC)cc34)C(=O)C(CNC(=O)OCC3c4ccccc4-c4ccccc43)NC(=O)OC(C)(C)C)c2c1 (stereo not given) | 95% | 20% | Toxic | 70% | 60% | 68% | 55% | 57% | 0% | – | 20% | 90% | 100% | – | 100% | 100% | Toxic |
| 0.057 µM | COc1ccc2nc3cc(Cl)ccc3c(NCCCCCCCCCCNc3c4ccc(Cl)cc4nc4ccc(OC)cc34)c2c1 | 90% | 20% | Toxic | 70% | 80% | 90% | 0% | 0% | 0% | 99% | 40% | 70% | 100% | 100% | 100% | 100% | – |
| 0.055 µM | COc1ccc2nc3cc(Cl)ccc3c(NCCCN(CCCNc3c4ccc(Cl)cc4nc4ccc(OC)cc34)C(=O)C(CNC(=O)OC(C)(C)C)NC(=O)OC(C)(C)C)c2c1 (stereo not given) | 99% | 80% | Toxic | 95% | 50% | 70% | 43% | 48% | 0% | – | 40% | 80% | 100% | – | 100% | 100% | Toxic |
| 0.031 µM | COc1ccc2nc3cc(Cl)ccc3c(NCCCN(CCCNc3c4ccc(Cl)cc4nc4ccc(OC)cc34)C(=O)C(CC(=O)OC3CCCCC3)NC(=O)OC(C)(C)C)c2c1 (stereo not given) | 80% | 20% | Toxic | 60% | 100% | 100% | 40% | 100% | 0% | 98% | 20% | 70% | 100% | 100% | 100% | 100% | – |
| 0.019 µM | COc1ccc2nc3cc(Cl)ccc3c(NCCCCCCCCNc3c4ccc(Cl)cc4nc4ccc(OC)cc34)c2c1 | 95% | 70% | Toxic | 90% | 100% | 100% | 20% | 100% | 70% | – | 90% | 98% | 100% | 100% | 100% | 100% | Toxic |
